Legend:
[1] = target: T1, Alpha-1B adrenergic receptor (Homo sapiens, UniProt P35368); assay: Displacement of [3H]prazosin from human alpha-1B adrenoreceptor expressed in CHO cells after 30 mins; type: cell-based
T1 sequence (P35368 whole entry): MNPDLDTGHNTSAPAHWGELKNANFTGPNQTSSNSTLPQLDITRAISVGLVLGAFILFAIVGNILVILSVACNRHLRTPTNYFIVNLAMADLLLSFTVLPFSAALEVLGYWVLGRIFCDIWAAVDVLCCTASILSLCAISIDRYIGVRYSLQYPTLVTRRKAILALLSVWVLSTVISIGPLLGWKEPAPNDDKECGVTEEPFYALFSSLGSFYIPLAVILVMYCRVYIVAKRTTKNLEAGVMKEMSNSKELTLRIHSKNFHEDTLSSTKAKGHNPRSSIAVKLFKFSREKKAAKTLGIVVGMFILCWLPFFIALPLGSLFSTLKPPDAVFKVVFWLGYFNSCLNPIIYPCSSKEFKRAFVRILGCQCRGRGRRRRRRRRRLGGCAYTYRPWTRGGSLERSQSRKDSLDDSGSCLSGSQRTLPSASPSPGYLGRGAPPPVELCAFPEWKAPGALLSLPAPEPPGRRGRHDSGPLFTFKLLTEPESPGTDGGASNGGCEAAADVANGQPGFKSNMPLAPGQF
Method in brief: (§1)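 Membranes from CHO cells expressing each α₁-AR subtype, incubated 30 min at 25 °C in 50 mM Tris HCl pH 7.7 with 10 μM pargyline and 0.1% ascorbic acid, plus 0.5 nM [³H]prazosin and varying test compound concentrations. Nonspecific binding was defined with 1 μM prazosin.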

[2] = target: T2, Alpha-1A adrenergic receptor (Homo sapiens, UniProt P35348); assay: Displacement of [3H]prazosin from human alpha-1A adrenoreceptor expressed in CHO cells after 30 mins; type: cell-based; method in brief: as §1
T2 sequence (P35348 whole entry): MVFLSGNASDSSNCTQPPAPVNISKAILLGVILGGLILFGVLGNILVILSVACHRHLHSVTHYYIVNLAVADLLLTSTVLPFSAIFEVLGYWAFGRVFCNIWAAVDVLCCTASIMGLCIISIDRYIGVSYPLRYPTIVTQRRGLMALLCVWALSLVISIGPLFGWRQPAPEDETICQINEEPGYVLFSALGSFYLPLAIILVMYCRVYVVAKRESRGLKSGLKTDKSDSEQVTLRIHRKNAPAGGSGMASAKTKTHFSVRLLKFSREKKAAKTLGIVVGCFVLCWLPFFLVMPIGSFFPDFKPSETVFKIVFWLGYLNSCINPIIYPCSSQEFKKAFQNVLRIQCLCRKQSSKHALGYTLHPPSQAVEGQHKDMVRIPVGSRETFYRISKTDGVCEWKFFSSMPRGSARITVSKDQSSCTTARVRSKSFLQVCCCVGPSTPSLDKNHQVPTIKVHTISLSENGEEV

[3] = target: T3, Alpha-1D adrenergic receptor (Homo sapiens, UniProt P25100); assay: Displacement of [3H]prazosin from human alpha-1D adrenoreceptor expressed in CHO cells after 30 mins; type: cell-based; method in brief: as §1
T3 sequence (P25100 whole entry): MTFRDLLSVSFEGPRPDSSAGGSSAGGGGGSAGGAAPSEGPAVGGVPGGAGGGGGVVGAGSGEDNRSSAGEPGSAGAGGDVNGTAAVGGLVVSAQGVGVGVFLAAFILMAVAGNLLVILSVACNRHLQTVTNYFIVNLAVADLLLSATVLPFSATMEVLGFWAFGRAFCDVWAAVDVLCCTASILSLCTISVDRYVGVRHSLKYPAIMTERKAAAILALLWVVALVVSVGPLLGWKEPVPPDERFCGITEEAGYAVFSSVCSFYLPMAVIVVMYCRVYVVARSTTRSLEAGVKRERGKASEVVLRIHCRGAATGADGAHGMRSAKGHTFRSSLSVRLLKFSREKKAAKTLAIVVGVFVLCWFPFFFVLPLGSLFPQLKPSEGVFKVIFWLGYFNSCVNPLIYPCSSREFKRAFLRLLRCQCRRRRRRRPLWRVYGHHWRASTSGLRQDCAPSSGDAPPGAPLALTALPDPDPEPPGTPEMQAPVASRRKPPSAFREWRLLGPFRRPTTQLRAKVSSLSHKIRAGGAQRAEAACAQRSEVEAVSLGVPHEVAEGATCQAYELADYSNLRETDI

[4] = target: T4, 5-hydroxytryptamine receptor 1A (Rattus norvegicus, UniProt P19327); assay: Displacement of [3H]-8-OHDPAT from 5-HT1A receptor in rat hippocampal membranes after 30 mins; type: cell membranes, Hippocampus, Membrane
T4 sequence (P19327 whole entry): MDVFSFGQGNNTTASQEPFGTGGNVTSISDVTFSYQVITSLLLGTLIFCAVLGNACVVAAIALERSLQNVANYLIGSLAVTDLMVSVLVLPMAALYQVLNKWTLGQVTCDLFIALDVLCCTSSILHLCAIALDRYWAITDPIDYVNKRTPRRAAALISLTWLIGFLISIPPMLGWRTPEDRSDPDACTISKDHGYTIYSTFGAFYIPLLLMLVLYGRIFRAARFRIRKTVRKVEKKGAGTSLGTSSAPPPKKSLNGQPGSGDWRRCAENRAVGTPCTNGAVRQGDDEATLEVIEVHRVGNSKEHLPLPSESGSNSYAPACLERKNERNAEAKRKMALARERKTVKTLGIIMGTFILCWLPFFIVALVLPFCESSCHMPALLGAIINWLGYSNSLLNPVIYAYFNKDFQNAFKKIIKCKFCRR

SMILES	Ki [1] [µM]	Ki [2] [µM]	Ki [3] [µM]	Ki [4] [µM]
COc1ccc2c(c1OCCNC[C@@H]1COc3ccccc3O1)NCC2	0.372	0.0316	0.0832	0.219
COc1ccc2ccoc2c1OCCNC[C@@H]1COc2ccccc2O1	0.126	0.00912	0.0182	0.011
COc1ccc2c(c1OCCNC[C@@H]1COc3ccccc3O1)OCC2	0.162	0.017	0.0182	0.162
COc1ccc2cc[nH]c2c1OCCNC[C@@H]1COc2ccccc2O1	1.91	0.437	1.35	1.7

Reference: ChEMBL document CHEMBL2417545, “6-methoxy-7-benzofuranoxy and 6-methoxy-7-indolyloxy analogues of 2-[2-(2,6-Dimethoxyphenoxy)ethyl]aminomethyl-1,4-benzodioxane (WB4101):1 discovery of a potent and selective α1D-adrenoceptor antagonist” (J Med Chem, 2013)
